Results as given in ChEMBL document CHEMBL4622964, “Designing Dihydrofolate Reductase Inhibitors as X-ray Radiosensitizers to Reverse Radioresistance of Cervical Cancer” (ACS Med Chem Lett, 2020).

Tests used:
HeLa [1] = assay: Antiproliferative activity against human HeLa cells assessed as reduction in cell viability incubated for 12 hrs by MTT assay; type: functional, cell-based
Procedure, shortened: (§1)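 MTT viability assay in HeLa cancer cells, with the test agent alone (0 Gy) or combined with 4 Gy X-rays. IC50 values are in μM. Sensitivity enhancement ratio = IC50(0 Gy)/IC50(4 Gy).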

HeLa [2] = assay: Antiproliferative activity against human HeLa cells assessed as reduction in cell viability preincubated for 12 hrs followed by 4 Gy irradiation and measured after 60 hrs by MTT assay; type: functional, cell-based; details: light or radiation study; procedure, shortened: as §1
HeLa [3] = assay: Ratio of IC50 for antiproliferative activity against human HeLa cells assessed as reduction in cell viability incubated for 12 hrs to IC50 for antiproliferative activity against human HeLa cells assessed as reduction in cell viability preincubated for 12 hrs followed by 4 Gy irradiation and measured after 60 hrs by MTT assay; type: functional; procedure, shortened: as §1
[4] = Cytotoxicity against human Ect1 cells assessed as reduction in cell viability by MTT assay; type: cell-based
Procedure, shortened: (§2)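 MTT viability assay in Ect1/E6E7 normal ectocervical epithelial cells, with the test agent alone (0 Gy) or combined with 4 Gy X-rays. IC50 values are in μM.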

Dihydrofolate reductase = target: T1, Dihydrofolate reductase (Homo sapiens, UniProt P00374); assay: Inhibition of recombinant human DHFR using dihydrofolate as substrate in presence of NADPH
T1 sequence (P00374 whole entry): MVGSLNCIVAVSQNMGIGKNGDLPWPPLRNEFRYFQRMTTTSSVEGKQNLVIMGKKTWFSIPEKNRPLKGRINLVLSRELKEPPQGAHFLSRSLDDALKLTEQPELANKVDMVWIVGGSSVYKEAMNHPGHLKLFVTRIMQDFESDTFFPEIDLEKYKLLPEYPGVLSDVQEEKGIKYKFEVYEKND

[5] = Cytotoxicity against human Ect1 cells assessed as reduction in cell viability in presence of 4 Gy irradiation by MTT assay; type: cell-based; details: light or radiation study; procedure, shortened: as §2
[6] = Ratio of IC50 for cytotoxicity against human Ect1 cells assessed as reduction in cell viability by MTT assay to cytotoxicity against human Ect1 cells assessed as reduction in cell viability in presence of 4 Gy irradiation by MTT assay; type: cell-based; details: read-out: Ratio IC50
Procedure, shortened: (§3)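 MTT viability assay on Ect1/E6E7 normal ectocervical cells and HeLa cells, with 0 or 4 Gy X-rays. SER = IC50(0 Gy)/IC50(4 Gy) in the same line; safe index SI4 = IC50 Ect1/E6E7 + 4 Gy divided by IC50 HeLa + 4 Gy.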

[7] = Safety index, ratio of IC50 for cytotoxicity against human Ect1 cells assessed as reduction in cell viability to IC50 for antiproliferative activity against human HeLa cells assessed as reduction in cell viability incubated for 12 hrs by MTT assay; type: toxicity, cell-based; details: Ect1 cells versus HeLa cells, read-out: Ratio IC50
Procedure, shortened: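 Safe index SI0 from MTT assay without irradiation: IC50 in Ect1/E6E7 normal ectocervical cells divided by IC50 in HeLa cells.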

[8] = Safety index, ratio of IC50 for cytotoxicity against human Ect1/E6E7 cells assessed as reduction in cell viability in presence of 4 Gy irradiation by MTT assay to antiproliferative activity against human HeLa cells assessed as reduction in cell viability preincubated for 12 hrs followed by 4 Gy irradiation and measured after 60 hrs by MTT assay; type: toxicity, cell-based; details: Ect1/E6E7 cells versus HeLa cells, read-out: Ratio IC50; procedure, shortened: as §3

SMILES	IC50 (HeLa [1]) [µM]	IC50 (HeLa [2]) [µM]	Ratio IC50 (HeLa [3])	IC50 [4] [µM]	IC50 (Dihydrofolate reductase) [µM]	IC50 [5] [µM]	selectivity ratio [6]	selectivity ratio at 12 h [7]	selectivity ratio at 60 h [8]
Nc1nc(N)c2nc(-c3cccs3)c(-c3cccs3)nc2n1	4.6	2.3	2	10.9	1.43	5.3	2.1	2.5	2.3
Nc1nc(N)c2nc(-c3ccccc3)c(-c3ccccc3)nc2n1	32.6	14.8	–	59.3	–	38.1	–	–	–
Nc1nc(N)c2nc3c4ccccc4c4ccccc4c3nc2n1	> 80	> 80	–	> 80	> 50	> 80	–	–	–
CN(Cc1cnc2nc(N)nc(N)c2n1)c1ccc(C(=O)N[C@@H](CCC(=O)O)C(=O)O)cc1 [METHOTREXATE]	1.5	0.82	–	2.9	–	1.8	–	–	–
Nc1nc(N)c2nc(-c3ccco3)c(-c3ccco3)nc2n1	24.5	14.6	1.7	40.1	10.4	19.8	2	1.6	1.4
Nc1nc(N)c2nc3c4cccnc4c4ncccc4c3nc2n1	9.8	6.3	1.6	20	5.8	13.9	1.4	2	2.2
